APP 5'UTR act = APP 5'UTR luciferase reporter activation; SH-SY5Y APP 5'UTR luciferase reporter, luminescence; zero percent = DMSO vehicle wells; activation, % at 2 µM; 1% of 190,000 active; AID 1276;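 active means activation above a set limit, based on mean plus 3 SD of controls, cut at about 140% in these data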
STAT3 inh = STAT3 signaling inhibition. U3A cells, IL-6 STAT3-luciferase reporter, luminescence; host cell line lacks STAT1. inhibition, % at 5.5 µM. 0.89% of 190,000 active. AID 862;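 active means inhibition above the mean inhibition across all screened compounds plus 3 SD, cut at about 44% in these data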;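 further: 0% = DMSO only wells and 100% = 100 µM nifuroxazide control wells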
STAT1 activator = activators of IFN-gamma induced STAT1 signaling; NIH 3T3 STAT1-luciferase reporter, luminescence; 100% = IFN-gamma alone, no compound; activation (% of control), % at 5.5 µM; 2.6% of 200,000 active;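 active means activation above the screen-wide mean activation plus 3 SD, cut at about 130% in these data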;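 further: raw ratio to IFN-gamma control signal so 100% means no change and 0% no light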
STAT3 activator = STAT3 signaling activation; U3A cells, IL-6 STAT3-luciferase reporter, luminescence; 100% = signal with IL-6 EC80 alone; activation (% of control), % at 5.6 µM; 0.91% of 190,000 active;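 active means activation above the screen-wide mean of compound activation plus 3 SD, cut at about 130% in these data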;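 further: 0% = background luminescence of wells with medium and substrate only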
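Assay system – human STAT1-deficient U3A cells with stable STAT3-luciferase reporter · Also added – IL-6 (33 ng/mL) · Schedule – compound 1 h, then IL-6 6 h at 37 °C · Technique – reporter luminescence signal · Evaluation – % activation versus median of IL-6-stimulated wells · Benchmarks – IL-6-only wells as 100% reference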
NF-kB neuron act = NF-kB expression increase, human neuronal cells | fold change at 12.5 µM | NF-kB reporter expression; stronger effect = higher value | 1.6% of 190,000 active | AID 1239; in the data active means fold change above about 3.3
STAT1 inh = reduces IFN-gamma driven STAT1 reporter signal. 0.35% of 200,000 active. inhibition, % at 5.5 µM. AID 920. NIH 3T3 STAT1-luciferase reporter, luminescence;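 active means inhibition above a set limit, the mean inhibition across all tested compounds plus 3 SD, cut at about 34% in these data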;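 further: 0% = IFN-gamma with DMSO and 100% = IFN-gamma with 300 µM nifuroxazide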
* = called active by the depositor; . = no result shown. An excerpt weighted towards active compounds, which were near 5.1% of everything screened.

SMILES	APP 5'UTR act	STAT3 inh	STAT1 activator	STAT3 activator	NF-kB neuron act	STAT1 inh
CC1(C)CC(=O)c2cc(N=C/C(C(=O)c3ccccc3)=C(\O)c3ccccc3)c(=O)oc2C1	38	7	132*	99	1.3	-38
Cc1ccc(NC(=O)c2cc(-c3ccccc3)nn2-c2ccccc2)cc1	17	-8	105	105	1.3	-5
COc1ccc(OCCCSc2ncccn2)cc1	63	7	142*	99	2	-46
CCOC(=O)C(=O)N=Nc1c(O)n(C)c2ccccc12	3	12	109	94	1.3	-11
O=C(Oc1ccccc1/C=C\C(=O)c1cc2ccccc2o1)c1cccc(F)c1	76	-32	102	127	4*	-3
Cc1csc(C(=O)O)c1NC(=O)c1cccc([N+](=O)[O-])c1	6	0	100	104	0.89	-3
Cc1cc(C)nc(Sc2nc(C)nc3c2oc2ccccc23)n1	-6	-28	98	127	7.4*	2
Cc1c(C#N)c(NC(=O)CCl)n(Cc2ccc(F)cc2)c1C	12	32	68	76	0.22	34*
CCN=C1S/C(=C\c2ccc(-c3cccc(C(=O)O)c3)o2)C(=O)N1CC	185*	-35	118	131	2.2	-20
COc1ccc2nc(/N=C(\N)NC(=O)N3c4ccccc4Sc4ccccc43)nc(C)c2c1	2	8	109	93	0.6	-10
CCN(CC)c1ccc(/C=N/Nc2nc3ccccc3[nH]2)cc1	-12	-26	172*	125	0.26	-81
COc1ccc(-c2csc(NC(=O)c3ccoc3C)n2)cc1	47	7	133*	98	1.8	-39
O=C(CN(C1CCCCC1)C1CCCCC1)N1CCc2ccccc2C1	8	-17	100	113	0.65	0
CC(C)c1ccc(OCC(=O)Nc2ccc(OC(F)(F)F)cc2)cc1	4	-5	100	100	1.2	0
c1cc2c(cc1Nc1nc(-c3ccc4c(c3)OCO4)cs1)OCCO2	25	9	137*	92	1.2	-40
Cn1c(=O)c(C(=O)NCC2CCCO2)c(O)c2ccccc21 (stereo not given)	20	-15	129*	115	2.4	-34
CC(=O)N(C)c1ccc(C(O)(C(F)(F)F)C(F)(F)F)cc1	-3	17	102	92	1.2	-4
CC(C)(C)c1nnc2sc(SC/C(O)=C(\C#N)c3nc4ccccc4[nH]3)nn2c1=O	-6	0	100	105	0.6	0
N#C/C(=N\Nc1ccc(Br)cc1)C(=N)N1CCOCC1	80	7	146*	105	3.1	-51
Cc1cccc(Nc2nc(N)nc(CSc3nccn3C)n2)c1	26	-6	136*	109	2	-40
CCCn1c(SCc2nc3ccccc3s2)n[nH]c1=O	119	-18	134*	124	2.1	-36
CCC(=O)c1ccc(OCc2ccc(C(=O)OC)cc2)c(OC)c1	-3	-3	98	103	1.2	3
COCCN(C(=O)Cc1cccs1)C(C(=O)NCc1ccc(OC)cc1)c1ccccc1 (stereo not given)	-10	11	98	96	0.92	2
O=C(Nc1ccccc1)C1Cc2ccccc2CN1C(=O)c1ccco1 (stereo not given)	117	-49	130*	141*	0.97	-33
Cn1c(Cl)c(C(=O)Nc2ccccc2)c2ccccc21	17	-72	99	158*	1.2	1
SMILES	APP 5'UTR act	STAT3 inh	STAT1 activator	STAT3 activator	NF-kB neuron act	STAT1 inh
CCN(CC)C(=O)COc1ccc(C=O)cc1OC	-10	-1	99	102	1.3	1
CC1(C)Cc2nc(NC3CCCCC3)c(C#N)cc2CO1	-6	-8	91	110	1	10
CCCCn1c(=O)c(CCC(=O)OCC(=O)NC(=O)NCCC(C)C)nc2ccccc21	-5	0	100	102	0.99	-1
C/C(=C\C(=O)c1ccc(C)cc1)Nc1cccc(O)c1	157*	24	101	80	1.4	-1
COc1ccc(C)cc1NC(=O)c1cnc2scc(C)n2c1=O	2	11	102	91	1.1	-5
Cc1cc([N+](=O)[O-])ccc1N=Nc1c(N)[nH]n(-c2ccccc2)c1=O	19	3	104	98	1.2	-5
CCCCOc1ccc(OC(=O)c2cccnc2)cc1	2	25	102	81	1.6	-2
